Source: PubChem (several laboratories)
MEKK3 PB1 HTS: modulators of MEKK3-MEK5 PB1 binding, primary screen, biochemical, wildtype MEKK3, multiplex bead flow cytometry, Alexa488-MEK5 | bead-based flow cytometry, Alexa488-MEK5 binding to MEKK3; actives lie on both sides; 0 = blocked by unlabeled MEK5, 100 = vehicle | binding response (% of control), % at 10 µM | actives 1.4% (n = 290,000) | AID 1529, 2009;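 active = binding response more than 3 SD above or below the average of its plate-row segment, actives on both sides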;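 note: Alexa488 bead fluorescence after subtracting the streptavidin-only scavenger bead signal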
Target sequence (Q99759 whole entry, looked up): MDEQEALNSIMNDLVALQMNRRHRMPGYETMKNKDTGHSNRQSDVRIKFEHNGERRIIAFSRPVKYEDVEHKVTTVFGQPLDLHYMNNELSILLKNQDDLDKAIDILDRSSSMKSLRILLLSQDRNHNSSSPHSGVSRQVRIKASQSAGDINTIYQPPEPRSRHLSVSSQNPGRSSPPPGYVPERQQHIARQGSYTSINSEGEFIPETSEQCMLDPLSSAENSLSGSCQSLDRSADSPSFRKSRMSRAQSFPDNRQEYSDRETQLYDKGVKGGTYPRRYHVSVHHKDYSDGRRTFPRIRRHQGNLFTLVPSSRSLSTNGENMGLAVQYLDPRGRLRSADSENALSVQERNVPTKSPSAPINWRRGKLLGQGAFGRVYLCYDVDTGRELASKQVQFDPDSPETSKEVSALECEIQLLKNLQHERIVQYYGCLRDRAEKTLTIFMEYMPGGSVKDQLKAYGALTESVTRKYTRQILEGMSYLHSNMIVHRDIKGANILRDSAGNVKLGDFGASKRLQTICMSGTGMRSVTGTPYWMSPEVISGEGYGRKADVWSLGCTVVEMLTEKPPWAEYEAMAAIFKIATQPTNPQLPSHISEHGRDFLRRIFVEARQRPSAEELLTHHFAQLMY
Dynein cargo inh: inhibitors of GR-EGFP nuclear translocation, primary screen, dynein cargo transport inhibitor project, imaging, high-content, 3617.4 mouse cells | actives 0.47% (n = 220,000) | z-score, hits read low | test concentration mostly 20 µM; stimulated with dexamethasone, 1 µM; active compounds read low;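 active = plate z-score of nuclear minus cytoplasmic receptor signal below a set negative limit, without overly bright fluorescence or cell loss, cut at about -3.5 in these data, passing the limit was not always enough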;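 note: z-score of nuclear minus cytoplasmic ring GR-EGFP intensity difference per well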
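Buffer or medium: tet-free medium with charcoal-stripped serum / Also added: dexamethasone agonist, 1.0 µM final, for 30 min / Timing: induction 48 h, compound 1 h, agonist 30 min / Measured by: high-content fluorescence imaging after fixation / Read-out: nuclear-to-cytoplasmic GR-EGFP distribution per well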
ATG4B inhibitor: ATG4B protease inhibitors, primary screen, biochemical, fluorescence, uHTS; inhibition, % at 8.33 µM; ATG4B cleavage of LC3-PLA2, NBD-HPC fluorescence, 1 h; actives 0.51% (n = 340,000); Cysteine protease ATG4B (Homo sapiens), Q9Y4P1; in the data active = inhibition above about 40%
B2AR ag: beta2AR agonists driving receptor internalization, primary screen, cell-based, FAP fluorogen, flow cytometry. Beta-2 adrenergic receptor (Homo sapiens), P07550. Am2.2-beta2AR cells. response, % (no concentration beside the values). actives 0.43% (n = 340,000);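 active = response above a set limit, near 3 SD of response in nonfluorescent compounds, cut at about 42% in these data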
MEKK2mut PB1 HTS: MEK5 binding signal on mutant MEKK2 PB1, primary screen, biochemical, multiplex bead flow cytometry, Alexa488-MEK5; Alexa488-MEK5 binding to MEKK2 mutant; actives 0.35% (n = 290,000); percent response, % at 10 µM; in the data active = percent response above about 24%, passing the limit was not always enough
MEKK2 WT-MEK5: modulators of MEK5 binding to wildtype MEKK2, primary screen, biochemical, multiplex bead flow cytometry, Alexa488-MEK5 | AID 1531, 2009 | actives 1.1% (n = 290,000) | binding response (% of control), % at 10 µM | Mitogen-activated protein kinase kinase kinase 2 (Homo sapiens), Q9Y2U5 | Alexa488-MEK5 binding to MEKK2 WT; actives lie on both sides; in the data active = binding response below about 67% or above about 130%
MEKK2wt confirm: modulators of MEK5 binding to wildtype MEKK2, confirmation, biochemical, single concentration, multiplex bead flow cytometry; shares compounds with MEKK3 PB1 HTS; actives 2.4% (n = 5,900); binding response (% of control), % at 10 µM; Alexa488-MEK5 binding to MEKK2 WT; actives lie on both sides; in the data active = binding response below about 16% or above about 210%; inactive = in between
MEKK2mut-MEK5: mutant MEKK2 PB1-MEK5 binding signal retest – biochemical, single concentration, multiplex bead flow cytometry, confirmation; shares compounds with MEKK3 PB1 HTS; Alexa488-MEK5 binding to MEKK2 mutant; percent response, % at 10 µM; actives 2% (n = 5,900); in the data active = percent response mostly above about 71%, no sharp cut-off; inactive = mostly below about 38%;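 note: higher means compound restores mutant binding toward wildtype level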
MEKK3-MEK5 inh: MEKK3 wild-type PB1 binding to MEK5, inhibitors, confirmation, biochemical, bead multiplex flow cytometry, single concentration, wildtype; actives 1.8% (n = 5,900); binding response (% of control), % at 10 µM; AID 1894, 2009; Alexa488-MEK5 binding to MEKK3; active compounds read low; shares compounds with MEKK3 PB1 HTS;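 active = binding response below 72% of control, or above a set upper limit, though filed actives all read lower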;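 note: 100% = DMSO only wells and 0% = binding blocked by excess unlabeled MEK5; lower values mean stronger disruption of MEK5 binding to MEKK3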
Active calls of the source: *; · = not tested or not shown; ! = not active in a repeat; [ ] = dose if it differs, or a comment. A selection: hits, their analogues and other compounds. The true share with any hit is near 2.9%.

SMILES | MEKK3 PB1 HTS | Dynein cargo inh | ATG4B inhibitor | B2AR ag | MEKK2mut PB1 HTS | MEKK2 WT-MEK5 | MEKK2wt confirm | MEKK2mut-MEK5 | MEKK3-MEK5 inh
CC1=C(C(=O)OCC(Br)(Br)Br)C(c2cccc([N+](=O)[O-])c2)NC(=O)N1CCCC(=O)O (stereo not drawn) | 103 | · | 14 | 7 | -4 | 97 | · | · | ·
COc1ccc(N=C2S/C(=C\c3ccc(Cl)c([N+](=O)[O-])c3)C(=O)N2CCN(C)C)cc1 | 106 | · | -1 | 34 | 69* | 182* | 135 | 42 | 103
CC(=O)Nc1nc(NC(=O)/C=C/c2ccccc2)n(-c2ccccc2)n1 | 140* | -1.3 | 4 | 6 | 2 | 105 | 104 | -3 | 104
CCCCn1c(SCC(=O)N2CCOCC2)nnc1-c1ccoc1C | 128* | -0.44 | -11 | 3 | 2 | 107 | 104 | 10 | 105
O=C(CCN1C(=O)COc2ccccc21)NCCCN1CCc2ccccc2C1 | 87 | 1.1 | -1 | -8 | -5 | 93 | · | · | ·
CS(=O)(=O)N1CCN(c2ccc(NC(=O)c3ccc(-c4ccc(Cl)cc4)o3)cc2)CC1 | 100 | -0.75 | -10 | 3 | 3 | 98 | · | · | ·
COC(=O)c1ccc(C(=O)OC)c(NC(=O)CN2CCCCC2)c1 | 99 | -0.47 | 3 | 3 | -2 | 102 | · | · | ·
CC(C)(C)NC(=O)COc1ccc(CNCc2cccs2)cc1 | 2.0*[inhibitor] | -0.57 | -9 | -2 | -27 | -1.0*[inhibitor] | 109 | 9 | 102
Cc1ccc(NC(=O)c2cc(S(=O)(=O)N3CCCC3)cn2C)cc1 | 95 | · | -24 | 22 | 0 | 96 | · | · | ·
O=C(C[n+]1ccccc1)NNc1ccccc1 | · | · | -10 | -3 | · | · | · | · | ·
CCc1ccc(C2=NNC(=Nc3cccc(S(=O)(=O)N(C)C)c3)SC2)cc1 | 128* | 1 | -29 | 1 | 0 | 104 | 101 | -2 | 103
Cc1ccc(F)c([C@H]2[C@@H]3C=CCC[C@@]3(C)C(=O)N2Cc2ccccc2)c1 | 95 | -0.17 | 23 | 8 | -5 | 93 | · | · | ·
Cc1cccc(N2CCN(C(=O)CN3C(=O)C4CC=CCC4C3=O)CC2)c1C (stereo not drawn) | 67*[inhibitor] | 0.67 | -3 | 7 | -2 | 85 | 96 | 4 | 101
C1CCC(C(CC2CCCCN2)C2CCCCC2)CC1 (stereo not drawn) | 86 | -2.5 | 10 | 34 | 17 | 171* | 140 | 28 | 102
COC(=O)c1c(NC(=O)c2ccco2)sc2c1CC(C)(C)NC2(C)C | 106 | · | -4 | -15 | 6 | 114 | · | · | ·
Cn1cc(Cl)c(C(=O)OCC(=O)Nc2nc(-c3ccc(Br)cc3)cs2)n1 | 113 | 0.26 | -14 | 0 | -6 | 89 | · | · | ·
C=CCS/C(N)=N\N=C\c1c(O)ccc2ccccc12 | 139* | -1.5 | -13 | 1 | 24 | 131 | 107 | 5 | 106
CN(C)CCNC(=O)c1ccc2c(=O)n(Cc3ccc(Cl)cc3)c(=S)[nH]c2c1 | 111 | · | 6 | 19 | 25* | 138* | 115 | 10 | 105
CCCCN(C)CC(O)Cn1cc(/C=C/C(=O)c2ccc(OCC)cc2)c2ccccc21 (stereo not drawn) | 108 | · | · | · | 62* | 200* | 169 | 42 | 101
COC(=O)CCC(=O)OC1(C)C(=O)C2=CN(CCCCO)C(c3ccc(OC)cc3)=CC2=C(Br)C1=O (stereo not drawn) | 92 | · | · | · | -6 | 85 | · | · | ·
CN1CCN(c2nc(Nc3ccc(F)cc3)nc(Nc3ccc(F)cc3)n2)CC1 | 113 | · | 0 | 16 | 33* | 145* | 137 | 16 | 104
CC(C)COCC(CN(Cc1ccccc1)c1ccccc1)N1CCCC1 (stereo not drawn) | 96 | · | 14 | 22 | -23 | 146*! | 137 | 20 | 104
CCCCc1ccc(-c2nc(N)n[nH]2)cc1 | 1.0*[inhibitor] | -0.13 | -9 | -2 | -21 | 2.0*[inhibitor] | 106 | 5 | 103
COc1ccc(-c2cc(C3CCN(Cc4ccc([N+](=O)[O-])cc4)CC3)[nH]n2)cc1 | 97 | -0.49 | -19 | 5 | -1 | 110 | · | · | ·
CCCCCc1ccc(OCCC[n+]2ccccc2)c(CCCCC)c1 | 96 | -0.74 | 8 | 13 | 19 | 145* | 146 | 30 | 104
SMILES | MEKK3 PB1 HTS | Dynein cargo inh | ATG4B inhibitor | B2AR ag | MEKK2mut PB1 HTS | MEKK2 WT-MEK5 | MEKK2wt confirm | MEKK2mut-MEK5 | MEKK3-MEK5 inh
CNC(=O)C1CC(=O)N(CCc2ccccc2)C(=Nc2ccc(OC)cc2)S1 (stereo not drawn) | 115 | -0.2 | -2 | -7 | -4 | 103 | · | · | ·
CCN(C(=O)CSc1ncccc1C(=O)OC(C)C)c1cccc(C)c1 | 0.0*[inhibitor] | -0.13 | 15 | -5 | -26 | -3.0*[inhibitor] | 104 | 6 | 107
CC(OC(=O)c1cccs1)C(=O)NCc1ccccc1 (stereo not drawn) | 131* | -0.58 | -7 | -4 | 9 | 121 | 97 | -3 | 101
CC(=O)Oc1ccc(/C=C2/SC(=S)N(Cc3ccccc3)C2=O)cc1 | 100 | · | 9 | -93 | 0 | 97 | · | · | ·
Cc1c(C(=O)NC2CCCc3ccccc32)oc2ccc(S(=O)(=O)N3CCOCC3)cc12 (stereo not drawn) | 82*[inhibitor] | 0.045 | -16 | 8 | -3 | 84 | 101 | 0 | 101
O=C1CCN(Cc2ccccc2)CCN1[C@H](CSc1ccccc1)Cc1ccccc1 | 97 | · | 2 | -3 | 0 | 99 | · | · | ·
